Data from ChEMBL document CHEMBL1795208 (J Med Chem, 2011).

Experiments:
Type in all cases: functional, cell-based
[1] = Antiproliferative activity against human JMAR cells after 72 hrs by MTS/PMS assay
How it was run: (§1)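 Cells kept in Advanced DMEM/F12 (1:1) with non-essential amino acids, 2 mM L-glutamine, penicillin, streptomycin and 10% FBS at 37 °C, 5% CO2. Seeded at 2000/well, attached overnight. Compound added in DMSO across a concentration range (1% DMSO final) for 72 h. Viable cells read by MTS/PMS and normalized to 1% DMSO controls (100%). IC50 taken from separate triplicate experiments.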

[2] = Antiproliferative activity against human MDA1986 cells after 72 hrs by MTS/PMS assay; conditions: MDA1986, 72 h; how it was run: as §1
B16-F10 = experiment: Antiproliferative activity against mouse B16F10 cells after 72 hrs by MTS/PMS assay; conditions: B16-F10, 72 h; how it was run: as §1
SK-MEL-28 = experiment: Antiproliferative activity against human SK-MEL-28 cells after 72 hrs by MTS/PMS assay; conditions: SK-MEL-28, 72 h; how it was run: as §1
[3] = Antiproliferative activity against human androgen-independent PC3MM2 cells after 72 hrs by MTS/PMS assay; conditions: PC3MM2, 72 h; how it was run: as §1
SK-BR-3 = experiment: Antiproliferative activity against human SKBR3 cells expressing HER2 after 72 hrs by MTS/PMS assay; conditions: SK-BR-3, 72 h; how it was run: as §1
[4] = Antiproliferative activity against human androgen-dependent LNCaP-LN3 cells after 72 hrs by MTS/PMS assay; conditions: LNCaP-LN3, 72 h; how it was run: as §1
MCF7 = experiment: Antiproliferative activity against human MCF7 cells expressing estrogen receptor after 72 hrs by MTS/PMS assay; conditions: MCF7, 72 h; how it was run: as §1

Row | SMILES | IC50 (B16-F10) | IC50 (SK-MEL-28) | IC50 (SK-BR-3) | IC50 (MCF7) | IC50 [1] | IC50 [2] | IC50 [3] | IC50 [4]
1 | COc1cccc(-c2cc(C(=O)Nc3cc4ccc(OC5CCN(C)CC5)c(OC)c4oc3=O)ccc2OC)c1 | 0.41 µM | 6.14 µM | 0.97 µM | 1.39 µM | 13.1 µM | 13.1 µM | 3.71 µM | 4.75 µM
2 | COc1cccc(-c2cc(C(=O)Nc3cc4ccc(O[C@@H]5OCC[C@@H](O)[C@H]5O)c(C)c4oc3=O)ccc2OC)c1 | 37.5 µM | 14.9 µM | 6.23 µM | 2.56 µM | 2.79 µM | 13.4 µM |  | 3.59 µM
3 | COc1cccc(-c2cc(C(=O)Nc3cc4ccc(O[C@H]5C[C@H](O)CO5)c(C)c4oc3=O)ccc2OC)c1 | 12.7 µM | 21.4 µM | 35.2 µM | > 100 µM | 24.1 µM | 6.9 µM | 10.1 µM | 3.72 µM
4 | COc1cccc(-c2cc(C(=O)Nc3cc4ccc(O[C@H]5OCC[C@@H](O)[C@H]5O)c(C)c4oc3=O)ccc2OC)c1 | 8.56 µM | 15.8 µM | 6.71 µM | 42.6 µM | 6.14 µM | 3.7 µM | 12.9 µM | 1.2 µM
5 | COc1cccc(-c2cc(C(=O)Nc3cc4ccc(OC5C=CCCC5)c(C)c4oc3=O)ccc2OC)c1 (stereo not drawn) | > 50 µM | 18.6 µM |  |  | 7.5 µM | 22.4 µM |  | 
6 | COc1cccc(-c2cc(C(=O)Nc3cc4ccc(OC5C=CCNC5)c(OC)c4oc3=O)ccc2OC)c1 (stereo not drawn) | 3.41 µM | 5.49 µM | 3.07 µM | 1.43 µM | 6.71 µM | 5.97 µM | 4.88 µM | 6.45 µM
7 | COc1cccc(-c2cc(C(=O)Nc3cc4ccc(O[C@@H]5OC[C@@H](O)[C@H]5O)c(C)c4oc3=O)ccc2OC)c1 | 4.55 µM | 5.74 µM | 12.5 µM | 37.2 µM | 12.6 µM | 1.94 µM |  | 3.65 µM
8 | COc1cccc(-c2cc(C(=O)Nc3cc4ccc(OC5CNC[C@@H](O)[C@H]5O)c(OC)c4oc3=O)ccc2OC)c1 (stereo partly drawn) | 11.8 µM | 11.4 µM | 8.98 µM | 10.2 µM | 11.6 µM | 21.7 µM | 14.4 µM | 12.2 µM
9 | COc1cccc(-c2cc(C(=O)Nc3cc4ccc(OC5C=CCC(C)(C)C5)c(C)c4oc3=O)ccc2OC)c1 (stereo not drawn) | > 50 µM | 23.8 µM |  |  | 6.7 µM | 24.4 µM |  | 
10 | COc1cccc(-c2cc(C(=O)Nc3cc4ccc(O[C@@H]5OC[C@@H](O)[C@H]5O)c(OC)c4oc3=O)ccc2OC)c1 | 1.3 µM | 6.41 µM | 7.57 µM | 11.7 µM | 2.71 µM | 5.73 µM | 10.6 µM | 2.6 µM
11 | COc1cccc(-c2cc(C(=O)Nc3cc4ccc(OC5CCC[C@@H](O)[C@H]5O)c(C)c4oc3=O)ccc2OC)c1 (stereo partly drawn) | 14.1 µM | 2.94 µM | > 100 µM | > 100 µM | 13.9 µM | 17.9 µM | 4.04 µM | 1.58 µM
12 | COc1cccc(-c2cc(C(=O)Nc3cc4ccc(O[C@@H]5OCCC[C@H]5O)c(C)c4oc3=O)ccc2OC)c1 | 1.01 µM | 1.47 µM | > 100 µM | > 100 µM | 16.1 µM | 0.81 µM | 10.1 µM | 3.75 µM
13 | COc1cccc(-c2cc(C(=O)Nc3cc4ccc(OC5C=CCN(C)C5)c(OC)c4oc3=O)ccc2OC)c1 (stereo not drawn) | 6.47 µM | 1.48 µM | 3.42 µM | 1.65 µM | 1.94 µM | 2.36 µM | 0.98 µM | 0.36 µM
14 | COc1cccc(-c2cc(C(=O)Nc3cc4ccc(O[C@H]5OCCC[C@H]5O)c(C)c4oc3=O)ccc2OC)c1 | 10.4 µM | 19.6 µM | > 100 µM | > 100 µM | 3.6 µM | 18.8 µM |  | 7.34 µM
15 | COc1cccc(-c2cc(C(=O)Nc3cc4ccc(O[C@@H]5OCCC[C@@H](O)[C@H]5O)c(C)c4oc3=O)ccc2OC)c1 | > 50 µM | 18.5 µM | 2.38 µM | > 100 µM | 7.4 µM | 22.9 µM |  | > 100 µM
16 | COc1cccc(-c2cc(C(=O)Nc3cc4ccc(OC5CN(C)C[C@@H](O)[C@H]5O)c(C)c4oc3=O)ccc2OC)c1 (stereo partly drawn) |  |  | 3.92 µM | 1.85 µM |  |  | 2.99 µM | 0.59 µM
17 | COc1cccc(-c2cc(C(=O)Nc3cc4ccc(OC5C=CCN(C(C)=O)C5)c(C)c4oc3=O)ccc2OC)c1 (stereo not drawn) |  |  | > 50 µM | > 50 µM |  |  | 3.73 µM | 0.9 µM

More lines, main results first:

Row | IC50 (B16-F10) | IC50 (SK-MEL-28) | IC50 (SK-BR-3) | IC50 (MCF7) | SMILES | IC50 [1] | IC50 [2] | IC50 [3] | IC50 [4]
18 | > 50 µM | 20.6 µM |  |  | COc1cccc(-c2cc(C(=O)Nc3cc4ccc(OC5C=CCC(C)C5)c(C)c4oc3=O)ccc2OC)c1 (stereo not drawn) | 24.9 µM | 21.8 µM |  | 
19 | 0.64 µM | 14.7 µM | 2.61 µM | 3.29 µM | COc1cccc(-c2cc(C(=O)Nc3cc4ccc(OC5CCCNC5)c(OC)c4oc3=O)ccc2OC)c1 (stereo not drawn) | 12.7 µM | 12.8 µM | 10.4 µM | 12.7 µM
20 | 2.3 µM | 2.14 µM | 0.98 µM | 1.4 µM | COc1cccc(-c2cc(C(=O)Nc3cc4ccc(OC(C)=O)c(C)c4oc3=O)ccc2OC)c1 | 12.6 µM | 1.67 µM | 2.85 µM | 1.5 µM
21 | 2.86 µM | 5.41 µM | 1.21 µM | 1.68 µM | COc1cccc(-c2cc(C(=O)Nc3cc4cc(OC)c(OC5C=CCNC5)c(C)c4oc3=O)ccc2OC)c1 (stereo not drawn) | 11.6 µM | 5.9 µM | 3.57 µM | 5.4 µM
22 | 36.7 µM | 3.74 µM | 1.19 µM | 1.79 µM | COc1cccc(-c2cc(C(=O)Nc3cc4cc(OC)c(OC5CCN(C)CC5)c(C)c4oc3=O)ccc2OC)c1 | 1.84 µM | 1.54 µM | 2.84 µM | 4.17 µM
23 | 1.19 µM | 1.47 µM | 0.11 µM | 0.52 µM | COc1cc2cc(NC(=O)c3cc4ccccc4[nH]3)c(=O)oc2c(C)c1OC1CCN(C)CC1 | 1.24 µM | 1.42 µM | 0.87 µM | 1.47 µM
24 | 2.03 µM | 1.35 µM | 0.57 µM | 0.56 µM | COc1cc2cc(NC(=O)c3cc4ccccc4[nH]3)c(=O)oc2c(C)c1OCCCN(C)C | 2.65 µM | 1.81 µM | 2.58 µM | 
25 | 37.4 µM | 25.6 µM | 5.36 µM | 9.8 µM | CNCCOc1ccc2cc(NC(=O)c3ccc(OC)c(-c4cccc(OC)c4)c3)c(=O)oc2c1C | 35.1 µM | 21.9 µM | 14 µM | > 100 µM
26 | 6.14 µM | 31.5 µM | 1.96 µM | 5.27 µM | COc1cccc(-c2cc(C(=O)Nc3cc4cc(OC)c(OC5C=CCN(C)C5)c(C)c4oc3=O)ccc2OC)c1 (stereo not drawn) | 18.4 µM | 16.4 µM | 3.87 µM | 4.49 µM
27 | 15.7 µM | 14.7 µM | 1.02 µM | 1.46 µM | COc1cccc(-c2cc(C(=O)Nc3cc4ccc(OCCN(C)C)c(C)c4oc3=O)ccc2OC)c1 | 18.4 µM | 17.5 µM | 4.17 µM | 6.65 µM
28 | 9.37 µM | 12.4 µM | > 100 µM | > 100 µM | COc1cccc(-c2cc(C(=O)Nc3cc4ccc(O[C@@H]5C[C@H](O)CO5)c(C)c4oc3=O)ccc2OC)c1 | 6.19 µM | 18.8 µM | 26.8 µM | 4.96 µM
29 | 23.9 µM | 29.4 µM |  |  | COc1cccc(-c2cc(C(=O)Nc3cc4cc(OC)c(OC5CCCN(C(C)=O)C5)c(C)c4oc3=O)ccc2OC)c1 (stereo not drawn) | 32.8 µM | 36.4 µM |  | 
30 | 5.04 µM | 13.8 µM | 3.65 µM | 3.34 µM | COc1cccc(-c2cc(C(=O)Nc3cc4cc(OC)c(OC5CNC[C@@H](O)[C@H]5O)c(C)c4oc3=O)ccc2OC)c1 (stereo partly drawn) | 11.5 µM | 13.8 µM | 6.84 µM | 9.45 µM
31 | 2.6 µM | 6.14 µM | 2.06 µM | 5.04 µM | COc1cccc(-c2cc(C(=O)Nc3cc4ccc(OC5CCCN(C)C5)c(C)c4oc3=O)ccc2OC)c1 (stereo not drawn) | 12.6 µM | 4.5 µM | 4.23 µM | 1.22 µM
32 | 42.7 µM | 18.4 µM | > 100 µM | > 100 µM | COc1cccc(-c2cc(C(=O)Nc3cc4ccc(O[C@@H]5OCC[C@H]5O)c(C)c4oc3=O)ccc2OC)c1 | 14.9 µM | 21.4 µM |  | 
33 | 21.4 µM | 27.6 µM |  |  | COc1cccc(-c2cc(C(=O)Nc3cc4cc(OC)c(OC5C=CCN(C(C)=O)C5)c(C)c4oc3=O)ccc2OC)c1 (stereo not drawn) | 35.1 µM | 25.1 µM |  | 
34 |  |  | 2.58 µM | 1.86 µM | COc1c(OC2CCN(C)CC2)ccc2cc(NC(=O)c3cc4ccccc4[nH]3)c(=O)oc12 |  |  | 7.93 µM | 12.6 µM
